According to ChEMBL document CHEMBL1156597, “Structure-activity relationship of kahalalide F synthetic analogues” (J Med Chem, 2008):

Assays:
[1] = system: DU-145; experiment: Cytotoxicity against human DU145 cells after 48 hrs by SRB assay; type: functional, cell-based; conditions: Homo sapiens, DU-145, 48 h; for CC50: read-out: LC50 (the source's name)
Outline: (§1)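 Cells grown in RPMI 1640 with 10% FBS and penicillin/streptomycin at 37 °C and 5% CO₂, trypsinized, then seeded at 5 × 10³/well. After 18 h drug-free attachment, samples in DMSO/EtOH/PBS (0.5:0.5:99) were added for 48 h continuous exposure. Cells were fixed with cold TCA (1 h, 4 °C) and stained with SRB (10 min). Tris-solubilized stain read at 490 nm. Triplicate wells, mean ± SD; GI₅₀ derived.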

[2] = system: LoVo; experiment: Cytotoxicity against human LoVo cells after 48 hrs by SRB assay; type: functional; conditions: for CC50: read-out: LC50 (the source's name)
[3] = system: LoVo; experiment: Cytotoxicity against human doxorubicin resistant LoVo cells after 48 hrs by SRB assay; type: functional; conditions: for CC50: read-out: LC50 (the source's name); outline: as §1
[4] = system: HT-29; experiment: Cytotoxicity against human HT29 cells after 48 hrs by SRB assay; type: functional, cell-based; conditions: Homo sapiens, HT-29, 48 h; for CC50: read-out: LC50 (the source's name); outline: as §1
[5] = system: HeLa; experiment: Cytotoxicity against human HeLa cells after 48 hrs by SRB assay; type: functional; conditions: for CC50: read-out: LC50 (the source's name); outline: as §1
[6] = system: PANC-1; experiment: Cytotoxicity against human PANC1 cells after 48 hrs by SRB assay; type: functional; conditions: PANC-1, 48 h; for CC50: read-out: LC50 (the source's name); outline: as §1
[7] = system: SK-BR-3; experiment: Cytotoxicity against human SKBR3 cells after 48 hrs by SRB assay; type: functional; conditions: SK-BR-3, 48 h; for GI50: read-out: GI50; for CC50: read-out: LC50 (the source's name); outline: as §1
[8] = system: LNCaP; experiment: Cytotoxicity against human LNcaP cells after 48 hrs by SRB assay; type: functional; conditions: for CC50: read-out: LC50 (the source's name); outline: as §1
[9] = Cytotoxicity against human HeLa-APL cells after 48 hrs by SRB assay; type: functional; outline: as §1
[10] = Cytotoxicity against human IGROV-ET cells after 48 hrs by SRB assay; type: functional; conditions: for CC50: read-out: LC50 (the source's name); outline: as §1
[11] = system: K562; experiment: Cytotoxicity against human K562 cells after 48 hrs by SRB assay; type: functional; conditions: K562, 48 h; for CC50: read-out: LC50 (the source's name); outline: as §1
[12] = system: A549; experiment: Cytotoxicity against human A549 cells after 48 hrs by SRB assay; type: functional, cell-based; conditions: Homo sapiens, A549, 48 h; outline: as §1
[13] = Cytotoxicity against human IGROV cells after 48 hrs by SRB assay; type: functional; conditions: for CC50: read-out: LC50 (the source's name); outline: as §1
[14] = system: SK-MEL-28; experiment: Cytotoxicity against human SK-MEL-28 cells after 48 hrs by SRB assay; type: functional, cell-based; conditions: Homo sapiens, SK-MEL-28, 48 h; for CC50: read-out: LC50 (the source's name); outline: as §1

## C/C=C1\NC(=O)[C@H](Cc2ccccc2)NC(=O)[C@@H](C(C)C)NC(=O)[C@@H]([C@H](C)CC)NC(=O)[C@H](NC(=O)[C@H](NC(=O)[C@H](CCCN)NC(=O)[C@H]2CCCN2C(=O)[C@H](NC(=O)[C@H](CCC2CCCCC2)NC(=O)[C@@H](NC(=O)[C@H](NC(=O)CCCC(C)C)C(C)C)[C@@H](C)O)C(C)C)[C@H](C)CC)[C@H](C)OC(=O)[C@H](C(C)C)NC1=O
[1]
  GI50: 507 nM
  CC50: 709 nM
[1]; read-out: GI50
  GI50: 350 nM
[2]
  GI50: 240 nM
  TGI: 256 nM
  CC50: 273 nM
[3]
  GI50: 114 nM
  TGI: 153 nM
  CC50: 1000 nM
[4]
  GI50: 235 nM
  TGI: 265 nM
  CC50: 0.299 µg/mL
[5]
  GI50: 394 nM
  TGI: 628 nM
  CC50: 829 nM
[6]
  GI50: 1040 nM
  TGI: 1380 nM
  CC50: 1700 nM
[7]
  TGI: 267 nM
  GI50: 234 nM
  CC50: 230 nM
[8]
  GI50: 639 nM
  TGI: 909 nM
  CC50: 1290 nM
[9]
  GI50: 462 nM
  LC50 (concentration giving 50% net cell kill): 732 nM
  TGI: 672 nM
[10]
  GI50: 380 nM
  CC50: 455 nM
[10]; read-out: GI50
  GI50: 377 nM
[11]
  CC50: 1850 nM
[12]
  GI50: 233 nM
  LC50: 437 nM
[12]; read-out: GI50
  GI50: 186 nM
[13]
  TGI: 2940 nM
  CC50: 3870 nM
[13]; read-out: GI50
  GI50: 284 nM
[14]
  GI50: 467 nM
  CC50: 626 nM
[14]; read-out: GI50
  GI50: 329 nM

## C/C=C1\NC(=O)[C@H](Cc2ccccc2)NC(=O)[C@@H](C(C)C)NC(=O)[C@@H]([C@H](C)CC)NC(=O)[C@H](NC(=O)[C@H](NC(=O)[C@H](CCCNC(=O)CCOCCOCCN)NC(=O)[C@H]2CCCN2C(=O)[C@H](NC(=O)[C@@H](NC(=O)[C@@H](NC(=O)[C@H](NC(=O)CCCC(C)C)C(C)C)[C@@H](C)O)C(C)C)C(C)C)[C@H](C)CC)[C@H](C)OC(=O)[C@H](C(C)C)NC1=O
[1]
  GI50: 852 nM
  CC50: 982 nM
[1]; read-out: GI50
  GI50: 738 nM
[2]
  CC50: 301 nM
[3]
  CC50: 29.5 nM
[4]
  CC50: 390 nM
[5]
  GI50: 711 nM
  TGI: 942 nM
  CC50: 944 nM
[6]
  GI50: 1250 nM
  TGI: 1060 nM
  CC50: 1600 nM
[7]
  TGI: 235 nM
  GI50: 248 nM
  CC50: 111 nM
[8]
  CC50: 866 nM
[9]
  GI50: 515 nM
  LC50 (concentration giving 50% net cell kill): 852 nM
  TGI: 658 nM
[10]
  GI50: 287 nM
  CC50: 510 nM
[10]; read-out: GI50
  GI50: 195 nM
[11]
  CC50: 159 nM
[12]
  GI50: 595 nM
  LC50: 350 nM
[12]; read-out: GI50
  GI50: 4920 nM
[13]
  GI50: 134 nM
  CC50: 262 nM
[13]; read-out: GI50
  GI50: 176 nM
[14]
  GI50: 956 nM
  CC50: 954 nM
[14]; read-out: GI50
  GI50: 952 nM

## C/C=C1\NC(=O)[C@H](CCC2CCCCC2)NC(=O)[C@@H](C(C)C)NC(=O)[C@@H]([C@@H](C)CC)NC(=O)[C@H](NC(=O)[C@H](NC(=O)[C@H](CCCN)NC(=O)[C@H]2CCCN2C(=O)[C@H](NC(=O)[C@@H](NC(=O)[C@@H](NC(=O)[C@H](NC(=O)CCCC(C)C)C(C)C)[C@@H](C)O)C(C)C)C(C)C)[C@@H](C)CC)[C@@H](C)OC(=O)[C@H](C(C)C)NC1=O
[1]
  GI50: 472 nM
  CC50: 553 nM
[1]; read-out: GI50
  GI50: 464 nM
[2]
  GI50: 266 nM
  TGI: 282 nM
  CC50: 298 nM
[3]
  GI50: 224 nM
  TGI: 258 nM
  CC50: 296 nM
[4]
  GI50: 294 nM
  TGI: 352 nM
  CC50: 359 nM
[5]
  GI50: 304 nM
  TGI: 313 nM
  CC50: 500 nM
[6]
  GI50: 1120 nM
  TGI: 1290 nM
  CC50: 1490 nM
[7]
  TGI: 205 nM
  GI50: 165 nM
  CC50: 256 nM
[8]
  GI50: 384 nM
  TGI: 625 nM
  CC50: 661 nM
[9]
  GI50: 319 nM
  LC50 (concentration giving 50% net cell kill): 617 nM
  TGI: 499 nM
[10]
  GI50: 312 nM
  CC50: 350 nM
[10]; read-out: GI50
  GI50: 232 nM
[11]
  GI50: 1420 nM
  TGI: 1410 nM
  CC50: 1390 nM
[12]
  GI50: 857 nM
  LC50: 959 nM
[12]; read-out: GI50
  GI50: 756 nM
[13]
  GI50: 372 nM
  CC50: 378 nM
[13]; read-out: GI50
  GI50: 276 nM
[14]
  TGI: 1000 nM
  CC50: 983 nM
[14]; read-out: GI50
  GI50: 1020 nM
